STEP block = STEP phosphatase inhibitors, primary screen, biochemical, fluorescence intensity, uHTS; recombinant STEP, OMFP fluorogenic substrate; inhibition, % at 20 µM; 360,000 tested, 0.25% active; AID 588621, 2011;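 active = inhibition at 20 µM, scaled per plate between control wells, above about 37%, limit read from the data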
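System: isolated STEP enzyme; schedule: 20 min enzyme reaction at room temperature, protected from light; medium: Bis-Tris buffer pH 6.0, 2.5 mM DTT, 0.005% Tween 20; signal: fluorescence, 480/540 nm; dosing: single compound dose of 20 µM, 1% DMSO final; also added: OMFP substrate, 25 µM final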
LMPTP inh = LMPTP phosphatase inhibitors, primary screen, biochemical, fluorescence intensity, uHTS | recombinant LMPTP-A, OMFP fluorogenic substrate | inhibition, % at 20 µM | 360,000 tested, 0.22% active;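 active = compounds that cut the enzyme signal by at least half of the control window in the single-dose screen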
Target sequence (P24666 whole entry, looked up): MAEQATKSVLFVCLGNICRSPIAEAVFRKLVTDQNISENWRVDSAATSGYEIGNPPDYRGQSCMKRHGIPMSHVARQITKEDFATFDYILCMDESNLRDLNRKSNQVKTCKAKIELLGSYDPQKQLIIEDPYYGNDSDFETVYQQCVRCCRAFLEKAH
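Buffer or medium: Bis-Tris pH 6.0, DTT, detergent; Assay system: LMPTP-A enzyme; Quantity: 0.625 nM enzyme; Detection: endpoint fluorescence intensity; Times: 50 min dark incubation at room temperature; Controls: substrate-only low control, DMSO enzyme-plus-substrate high control; Doses: single 20 µM dose; Read-out: percent inhibition versus substrate-only and uninhibited controls; Reagent: 400 µM OMFP.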
Rpn11 inh = Rpn11 (PSMD14) deubiquitinase inhibitors, primary screen, biochemical, fluorescence polarization, uHTS. 26S proteasome non-ATPase regulatory subunit 14 (Homo sapiens), O00487. human 26S proteasome, Ub4-pepOG fluorescence polarization; 20S core pre-blocked with epoxomicin. inhibition, % at 20 µM. 360,000 tested, 0.59% active;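 active = inhibition at 20 µM, scaled to each plate's controls, above about 33%, limit read from the data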
Target sequence (O00487 whole entry, looked up): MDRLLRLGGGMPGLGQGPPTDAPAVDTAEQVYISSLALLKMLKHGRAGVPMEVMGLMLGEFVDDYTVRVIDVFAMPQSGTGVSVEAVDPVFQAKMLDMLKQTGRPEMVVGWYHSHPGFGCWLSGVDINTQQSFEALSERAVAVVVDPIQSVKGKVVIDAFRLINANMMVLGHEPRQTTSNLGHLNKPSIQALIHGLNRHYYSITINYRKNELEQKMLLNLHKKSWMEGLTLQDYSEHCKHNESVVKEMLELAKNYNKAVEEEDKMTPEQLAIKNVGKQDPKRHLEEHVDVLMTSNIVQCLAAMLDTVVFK
DNMT1 block = human DNMT1 methyltransferase inhibitors, primary screen, biochemical, molecular beacon, fluorescence, HinP1I cleavage, uHTS. DNA (cytosine-5)-methyltransferase 1 (Homo sapiens), P26358. AID 588458, 2011. inhibition (reported as % activation of signal), % at 10 µM. 360,000 tested, 0.83% active; in the data active = inhibition above about 50%
Scp-1 inhibitor = Scp-1 phosphatase inhibitors, primary screen, biochemical, colorimetric, uHTS | AID 493091, 2011 | 340,000 tested, 0.88% active | inhibition, % at 20 µM | Recombinant Scp1, phosphopeptide, malachite green phosphate absorbance;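 active = inhibition above about 50% at 20 µM, limit read from the data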
Target sequence (Q9GZU7 76-261 limits assumed): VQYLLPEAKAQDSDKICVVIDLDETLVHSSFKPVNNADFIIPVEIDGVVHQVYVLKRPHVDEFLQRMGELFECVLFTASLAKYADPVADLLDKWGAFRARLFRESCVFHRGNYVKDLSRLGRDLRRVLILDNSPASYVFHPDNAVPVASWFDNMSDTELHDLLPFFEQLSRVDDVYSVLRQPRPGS
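Assay system: SCP-1 catalytic fragment, aa 76-261 | Buffer or medium: Tris acetate buffer pH 5.5 with MgCl2 and Tween-20 | Compound: One concentration, 20 µM, with 1.0% DMSO | Also added: Phospho 17-mer peptide substrate | Signal: Absorbance at 630 nm | Incubation: 45 min enzyme reaction at room temperature | Measure: % inhibition of SCP-1 phosphate liberation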
DNMT1 interf DR = spectral interference with molecular beacon fluorescence, dose response, artefact control for DNMT1 inhibitor project, biochemical, fluorescent molecular beacon. 200 tested, under 10 active. AID 602382, 2012. shares compounds with DNMT1 block. spectral interference counter-screen. IC50, µM; call rule not given here
DNMT1 inh conf = DNMT1 methyltransferase inhibitor retest, confirmation, biochemical, molecular beacon, fluorescence, single concentration; shares compounds with DNMT1 block; DNMT1 molecular beacon HinP1I cleavage; inhibition, % at 10 µM; 2,300 tested, 8% active;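 active = average inhibition of at least 30% in the single-concentration confirmation test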
Beacon interf = shows spectral interference in the DNMT1 beacon assay; activation (fluorescence interference), % at 10 µM; shares compounds with DNMT1 block; AID 602387; 2,300 tested, 1% active; DNMT1 molecular beacon spectral interference counterscreen, fluorescence 485/520;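 active = activation of at least 30% at 10 µM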;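 note: DNMT1 catalytic domain with a HinP1I cleavage step and a FAM/dabcyl DNA beacon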
Large screens that a line does not name were inactive (follow-up assays come after a bar, where shown). Most compounds without a hit are left out; they make up all but 2% or so of the library.

CCc1ccc(-c2cc(C(F)(F)F)n3nc(C(=O)Nc4cnn(Cc5ccc(C)cc5)c4)cc3n2)s1	DNMT1 block 56 | DNMT1 inh conf inactive | Beacon interf inactive
COc1ccc(CCNC(=O)c2ccc(OCc3c(C)noc3C)cc2)cc1OC	DNMT1 block 54 | DNMT1 inh conf inactive | Beacon interf inactive
COc1ccc(NC(=O)CN(c2ccccc2F)S(=O)(=O)c2ccc(C)cc2)c(OC)c1	none
CN(CCCN1CCCCC1)C(=O)c1cc(COc2ccc(F)cc2F)on1	none
CCN1C(=O)/C(=C/c2cn(-c3ccccc3)nc2-c2cccnc2)SC1=S	DNMT1 block 61 (not shown: Rpn11 inh) | DNMT1 inh conf inactive | Beacon interf inactive
Cc1cnn(-c2cc(N/N=C/c3ccccc3F)ncn2)c1	DNMT1 block 56 | DNMT1 inh conf inactive | Beacon interf inactive
CCc1ccc(C(=O)NNC(=O)[C@H](C)NC(=O)c2ccco2)cc1	none
COc1ccc(NC(=O)C2Cc3c(-c4ccc5c(c4)OCO5)ccnc3O2)cc1OC (stereo unspecified)	none (no result: Scp-1 inhibitor)
COc1ccc(NC(=O)c2cc3c(=O)n(C)c4ccccc4c3s2)cc1OC	DNMT1 block 75 | DNMT1 inh conf inactive | Beacon interf inactive
COc1ccccc1Nc1nc(-c2sc(N)nc2C)cs1	none
O=C(CC1Oc2ccccc2NC1=O)NC1CCCC1 (stereo unspecified)	none
COc1ccc(C=NNc2ccc([N+](=O)[O-])cc2S(=O)(=O)Nc2ccccc2C(=O)O)cc1OC	none
COC(=O)c1sc(NC(=O)c2ccncc2)nc1C	none
Cc1ccc(Cl)cc1NC(=O)C1CCCCC1C(=O)O (stereo unspecified)	DNMT1 block 50 | DNMT1 inh conf inactive | Beacon interf inactive
CC(C)[C@H](NC(=O)[C@H](Cc1ccccc1)n1c(=O)[nH]c2ccccc2c1=O)C(=O)N1CCC[C@@H]1C(=O)O	DNMT1 block 82 | DNMT1 inh conf inactive | Beacon interf inactive
O=C(O)c1ccc(-n2cccc2/C=C2/SC(=O)N(CC(=O)N3CCCC3)C2=O)cc1	STEP block 93, DNMT1 block 91, Scp-1 inhibitor 76 | DNMT1 interf DR inactive | DNMT1 inh conf 81 | Beacon interf inactive
C=C/C(C)=C/CC1C(=C)CCC2C(C)(C(=O)O)CCCC12C (stereo unspecified)	DNMT1 block 81 | DNMT1 inh conf inactive | Beacon interf inactive
COc1ccc(Cc2c(C(C)(C)C)nc3ccc(C)cn23)c(C)c1	none (no result: Scp-1 inhibitor)
COc1cc(OC)cc(-c2c(-c3cccs3)c3cc(-c4ccc(OCc5ccccc5)cc4)ccc3n2C)c1	DNMT1 block 52 | DNMT1 inh conf inactive | Beacon interf inactive
CC(=O)c1cccc(NC(=O)CN2C(=O)C3C4C=CC(C4)C3C2=O)c1 (stereo unspecified)	DNMT1 block 50 | DNMT1 inh conf inactive | Beacon interf inactive
CCN(CC)c1nc(N)c2c(N)nc(OC)cc2c1C#N	DNMT1 block 81 | DNMT1 inh conf inactive | Beacon interf inactive
O=C(COC(=O)c1ccc(NS(=O)(=O)c2cccs2)cc1)NCc1ccco1	DNMT1 block 92, Scp-1 inhibitor 92 | DNMT1 interf DR inactive | DNMT1 inh conf 71 | Beacon interf inactive
CCCCc1c(O)c2ccccc2n(CCCC)c1=O	none
Clc1ccc(-c2nnc3sc(-c4ccc(Br)o4)nn23)cc1	DNMT1 block 112 | DNMT1 inh conf 61 | Beacon interf 48
Cc1oc(-c2ccc(Cl)cc2)cc1-c1nn2c(-c3ccoc3C)nnc2s1	DNMT1 block 93 | DNMT1 inh conf inactive | Beacon interf inactive
Cc1cc(C(F)(F)F)c2c(C)nn(CCc3nn[nH]n3)c2n1	none
NNC(=O)c1nc[nH]c1C(=O)Nc1ccccc1	DNMT1 block 66 | DNMT1 inh conf inactive | Beacon interf inactive
COc1ccc(/C=C2/SC(=O)N(CCC(=O)Nc3ccccc3)C2=O)cc1OC	DNMT1 block 62 | DNMT1 inh conf inactive | Beacon interf inactive
O=C(NCC1CCCN(Cc2cccc(C(F)(F)F)c2)C1)c1ccc(F)cc1 (stereo unspecified)	DNMT1 block 132 | DNMT1 inh conf inactive | Beacon interf inactive
COc1ccccc1NS(=O)(=O)c1cc(C(=O)N2CCCC2)ccc1C	none
COc1ccc(Cc2c(-c3ccco3)nc3ccc(Br)cn23)c(C)c1	DNMT1 block 102 (no result: Scp-1 inhibitor) | DNMT1 inh conf inactive | Beacon interf inactive
CCCc1cc(=O)oc2c(C)c(OCC(=O)c3ccc(N4CCCC4)cc3)ccc12	DNMT1 block 57 | DNMT1 inh conf inactive | Beacon interf inactive
CCOC(=O)C1=C(CS(=O)(=O)c2ccccc2)NC(=O)NC1c1cc(OC)c(O)c(OC)c1 (stereo unspecified)	none
O=C(Nc1cccc(Cl)c1)c1nc[nH]c1C(=O)NCCCCNC(=O)c1[nH]cnc1C(=O)Nc1cccc(Cl)c1	DNMT1 block 53 | DNMT1 inh conf inactive | Beacon interf inactive
COc1cccc(Cn2c(C(C)n3c(C)nc4ccccc43)nc3ccccc32)c1 (stereo unspecified)	none (no result: STEP block, Rpn11 inh, DNMT1 block, Scp-1 inhibitor)
CC1(C)C(=O)Nc2ccccc2N1C(=O)COc1cccnc1[N+](=O)[O-]	DNMT1 block 58 | DNMT1 inh conf inactive | Beacon interf inactive
COc1cc2c(C#N)c(N3CCCCC3)nc(N)c2c(N)n1	DNMT1 block 65 | DNMT1 inh conf inactive | Beacon interf inactive

Assay outcomes from PubChem.
